Legend:
[1] = Growth inhibition of doxorubicin-resistant human MES-SA/Dx5 cells at 1.0 uM after 48 hrs by MTT assay; type: functional; details: MES-SA/Dx5, 48 h
Method in brief: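 Exponential-phase MES-SA/Dx5 cells were seeded at 1×10^5/mL in McCoy's 5A with 10% FCS and penicillin/streptomycin on poly-L-lysine-coated wells and preincubated 4 h at 37 °C under 5% CO2. Compound was added in medium as a 1 µmol/L solution and cells were grown 48 h. In the MTT read-out, DMSO-dissolved formazan absorbance was measured. Inhibition% = 1 − (drug−blank)/(control−blank), with untreated cells as control and a cell-free blank.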

[2] = Growth inhibition of doxorubicin-resistant human MES-SA/Dx5 cells after 48 hrs by MTT assay; type: functional, cell-based; details: MES-SA/Dx5, 48 h
Method in brief: (§1)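 MES-SA or MES-SA/Dx5 cells in exponential growth were seeded at 1×10^5/mL in McCoy's 5A with 10% FCS, penicillin and streptomycin on poly-L-lysine-coated plates and held 4 h at 37 °C, 5% CO2. Doxorubicin was then added at final 0.04–10.00 µM (serial halving) for 48 h. Read-out was MTT, with dried formazan dissolved in DMSO and absorbance read. Survival% = (treated−blank)/(control−blank), and IC50 was taken from the survival–concentration plot.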

[3] = Growth inhibition of doxorubicin-sensitive human MES-SA cells after 48 hrs by MTT assay; type: functional, cell-based; method in brief: as §1

Compound	inhibition at 1 µM [1]	IC50 [2]	IC50 [3]
CC1(C)N2Cc3[nH]c4ccccc4c3C[C@H]2C(=O)N1[C@@H](CCC(N)=O)C(=O)OCc1ccccc1	0%		
CCC(C)[C@@H](C(=O)OCc1ccccc1)N1C(=O)[C@@H]2Cc3c([nH]c4ccccc34)CN2C1(C)C (stereo partly specified)	0%		
CC(C)[C@@H](C(=O)OCc1ccccc1)N1C(=O)[C@@H]2Cc3c([nH]c4ccccc34)CN2C1(C)C	0%		
CC(C)C[C@@H](C(=O)OCc1ccccc1)N1C(=O)[C@@H]2Cc3c([nH]c4ccccc34)CN2C1(C)C	38.9%		
CC1(C)N2Cc3[nH]c4ccccc4c3C[C@H]2C(=O)N1[C@@H](Cc1ccccc1)C(=O)OCc1ccccc1	31.2%		
CC1(C)N2Cc3[nH]c4ccccc4c3C[C@H]2C(=O)N1[C@@H](Cc1c[nH]c2ccccc12)C(=O)OCc1ccccc1	0%		
CC1(C)N2Cc3[nH]c4ccccc4c3C[C@H]2C(=O)N1[C@@H](CC(=O)OCc1ccccc1)C(=O)OCc1ccccc1	31.2%		
CC1(C)N2Cc3[nH]c4ccccc4c3C[C@H]2C(=O)N1[C@@H](CC(N)=O)C(=O)OCc1ccccc1	0%		
C[C@@H](C(=O)OCc1ccccc1)N1C(=O)[C@@H]2Cc3c([nH]c4ccccc34)CN2C1(C)C	0%		
CC1(C)N(CC(=O)OCc2ccccc2)C(=O)[C@@H]2Cc3c([nH]c4ccccc34)CN21	0%		
CC1(C)N2Cc3[nH]c4ccccc4c3C[C@H]2C(=O)N1[C@@H](Cc1ccc(O)cc1)C(=O)OCc1ccccc1	0%		
CC1(C)N2Cc3[nH]c4ccccc4c3C[C@H]2C(=O)N1[C@@H](COCc1ccccc1)C(=O)OCc1ccccc1	0%		
CC1(C)N2Cc3[nH]c4ccccc4c3C[C@H]2C(=O)N1[C@@H](CCC(=O)OCc1ccccc1)C(=O)OCc1ccccc1	13.4%		
CC1(C)N2Cc3[nH]c4ccccc4c3C[C@H]2C(=O)N1[C@@H](CCCCNC(=O)OCc1ccccc1)C(=O)OCc1ccccc1	0%		
COc1cccc2c1C(=O)c1c(O)c3c(c(O)c1C2=O)C[C@@](O)(C(=O)CO)C[C@@H]3O[C@H]1C[C@H](N)[C@H](O)[C@H](C)O1 [DOXORUBICIN]		1.55 µM	0.347 µM
